The text below walks through data of PubChem BioAssay AID504518 (Sanford-Burnham Center for Chemical Genomics, 2011).

The IC50 is the point on the concentration scale where inhibition reaches its midpoint.

This test deals with HEK-293T NF-kB-Luc, TNFa-induced, luciferase luminescence 14 h. Briefly: TNFa-induced NF-kB reporter inhibition, SAR follow-up, selectivity assay for B-cell antigen receptor NF-kB inhibitors, cell-based, HEK-293T, luminescence (AID 504518). The method, boiled down:
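Test system: HEK-293-T NF-kB luciferase reporter cells. Quantity: 6000 reporter cells per well. Reagent: TNF-alpha, 0.1 ng/mL. Compound dosing: dose series, DMSO at most 1%. Timing: 14 h compound exposure at 37 °C, 5% CO2. Signal: luciferase luminescence measured with SteadyGlo reagent.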

Activity calls are given as the source filed them.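 The calls were made as follows: active = mean IC50 at or below 20 µM; inactive = the rest.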

As to `CCNC(=O)CCc1nc(-c2ccccc2Cl)no1`, the IC50 was > 79 µM (inactive).
Then `CCOc1ccc(-c2nc(CSCC(=O)N(C)C)c(C)o2)cc1`, with 78.5 µM (inactive); and `CCNC(=O)CCc1nc(-c2ccccc2)no1`, with > 79 µM (inactive); and `CC(C)(C)c1ccc(-c2noc(CCC(=O)O)n2)cc1`, with 0.29 µM.
As for `CCCCOc1ccc(-c2nc(CSCC(=O)NCc3ccco3)c(C)o2)cc1`, the half-inhibitory concentration (IC50) was 13.1 µM.
Turning to `CCOc1ccc(-c2noc(CCC(=O)O)n2)cc1`, the IC50 is 10.6 µM.
Regarding `CCCCc1ccc(-c2noc(CCC(=O)NC(C)CC)n2)cc1` (stereo not drawn), the IC50 was 0.51 µM.
In the case of `CC(C)c1ccc(-c2noc(CCC(=O)NC3CC3)n2)cc1`, the concentration for half-maximal inhibition (IC50) was 3.11 µM.
Turning to `CC(C)(C)c1ccc(-c2noc(CCC(N)=O)n2)cc1`, the IC50 is 0.78 µM.
Then `CCc1ccc(-c2nc(CSCC(=O)NC3CC3)c(C)o2)cc1`, with 42.2 µM (inactive); and `CCNC(=O)CCc1nc(-c2cccc(F)c2)no1`, with > 79 µM (inactive).
Turning to `CCOc1ccc(-c2nc(CSCC(=O)NC)c(C)o2)cc1`, the IC50 is > 79 µM (inactive).
The result for `CCOc1ccc(-c2nc(CSCC(=O)NC3CC3)c(C)o2)cc1` reads > 79 µM (inactive); that for `CCC(C)NC(=O)CCc1nc(-c2ccc(C(C)(C)C)cc2)no1` (stereo not drawn), 3 µM; that for `Cc1oc(-c2ccc(C(F)(F)F)cc2)nc1CSCC(=O)NC1CC1`, 24.4 µM (inactive).
Consider `CNC(=O)CCc1nc(-c2ccccc2)no1`, for which the IC50 is > 79 µM (inactive).
Then `Cc1oc(-c2ccc(OC(F)(F)F)cc2)nc1CSCC(=O)O`, with 0.11 µM.
Then `CCNC(=O)CCc1nc(-c2ccccc2C)no1`, with > 79 µM (inactive).
For `COc1ccc(-c2nc(CSCC(=O)NC3CC3)c(C)o2)cc1`, the IC50 was > 79 µM (inactive).
Then `CCC(C)NC(=O)CCc1nc(-c2ccc(C(C)C)cc2)no1` (stereo not drawn), with 3.48 µM; and `CCN(CC)C(=O)CCc1nc(-c2ccc(C(C)(C)C)cc2)no1`, with 16.8 µM; and `CCOc1ccc(-c2nc(CSCC(=O)NCc3ccco3)c(C)o2)cc1`, with 21.4 µM (inactive).
As to `CCC(C)NC(=O)CCc1nc(-c2ccccc2)no1` (stereo not drawn), the IC50 was > 79 µM (inactive).
On to `CC(C)Nc1ccc(C(CC(=O)O)NC(=O)c2ccccc2)cc1[N+](=O)[O-]` (stereo not drawn), for which the IC50 was > 79 µM (inactive).
Then `CCNC(=O)CCc1nc(-c2ccc(C(C)C)cc2)no1`, with 21.3 µM (inactive).
Then `Cc1oc(-c2ccccc2)nc1CSCC(=O)NC1CC1`, with > 79 µM (inactive).
Then `CC(C)c1ccc(-c2noc(CCC(=O)NC(C)(C)C)n2)cc1`, with 5 µM; and `CCc1ccc(-c2noc(CCC(=O)NC(C)CC)n2)cc1` (stereo not drawn), with 14.1 µM; and `COc1ccc(-c2nc(CSCC(=O)NCc3ccco3)c(C)o2)cc1`, with 35.8 µM (inactive).
On to `CCCOc1ccc(-c2nc(CSCC(=O)O)c(C)o2)cc1`, for which the concentration for half-maximal inhibition (IC50) is 0.03 µM.
Regarding `CN(C)C(=O)CCc1nc(-c2ccc(C(C)(C)C)cc2)no1`, the IC50 was 42.2 µM (inactive).
The result for `CCOc1ccc(-c2nc(CSCC(=O)NC(C)(C)C)c(C)o2)cc1` reads 37.7 µM (inactive).
Then `CNC(=O)CCc1nc(-c2ccc(C(C)C)cc2)no1`, with 56.9 µM (inactive).
Take `CCOc1ccc(-c2nc(CSCC(=O)NC3CC3)c(-c3ccccc3)o2)cc1`: the IC50 is > 79 µM (inactive).
With `CCNC(=O)CCc1nc(-c2ccc(C(C)(C)C)cc2)no1`, the IC50 was 35.8 µM (inactive).
The result for `Cc1ccc(-c2nc(CSCC(=O)NCc3ccco3)c(C)o2)cc1` reads 33.6 µM (inactive).
The result for `CC(C)(C)NC(=O)CCc1nc(-c2ccccc2)no1` reads > 79 µM (inactive); that for `CC(C)(C)c1ccc(-c2noc(CCC(=O)NC3CC3)n2)cc1`, 12 µM; that for `CCNC(=O)CCc1nc(-c2c(Cl)cccc2Cl)no1`, > 79 µM (inactive).
`CCOC(=O)CC(NC(=O)c1ccc(Br)cc1)c1ccc(F)c([N+](=O)[O-])c1` (stereo not drawn): the IC50 is 73.4 µM (inactive).
Then `CCOc1ccc(-c2nc(CSCC(=O)NCC3CC3)c(C)o2)cc1`, with 55.4 µM (inactive); and `Cc1oc(-c2ccccc2)nc1CSCC(=O)NCc1ccco1`, with > 79 µM (inactive).
For `CCCOc1ccc(-c2nc(CSCC(=O)NCc3ccco3)c(C)o2)cc1`, the IC50 is 9.74 µM.
The result for `CCNC(=O)CCc1nc(-c2cccc(OC)c2)no1` reads > 79 µM (inactive); that for `CCCCOc1ccc(-c2nc(CSCC(=O)O)c(C)o2)cc1`, 0.04 µM; that for `CCOc1ccc(-c2nc(CSCC(=O)NC3CCC3)c(C)o2)cc1`, 38.7 µM (inactive).
For `CCCOc1ccc(-c2nc(CSCC(=O)NC3CC3)c(C)o2)cc1`, the IC50 was 31.5 µM (inactive).
The result for `Cc1ccc(-c2nc(CSCC(=O)NC3CC3)c(C)o2)cc1` reads 71.1 µM (inactive); that for `CCOc1ccc(-c2nc(CSCC(N)=O)c(C)o2)cc1`, > 79 µM (inactive); that for `CCCCc1ccc(-c2noc(CCC(=O)NC(C)(C)C)n2)cc1`, 0.66 µM.
Then `COc1ccc(C(=O)Nc2ccc3[nH]c(-c4cccc(OC)c4)cc(=O)c3c2)cc1`, with > 79 µM (inactive); and `CCc1ccc(-c2noc(CCC(=O)NC(C)(C)C)n2)cc1`, with 22 µM (inactive); and `Cc1oc(-c2ccc(OC(F)(F)F)cc2)nc1CSCC(=O)NC1CC1`, with 27.9 µM (inactive).
With `CCOc1ccccc1-c1nc(CSCC(=O)O)c(C)o1`, the IC50 was > 79 µM (inactive).
The result for `COc1cccc(-c2cc(=O)c3cc(NC(=O)c4ccc(N(C)C)cc4)ccc3[nH]2)c1` reads 15.2 µM.
Take `Cc1oc(-c2ccc(C(F)(F)F)cc2)nc1CSCC(=O)O`: the IC50 is 0.38 µM.
On to `CCc1ccc(-c2nc(CSCC(=O)NC3CC3)c(-c3ccccc3)o2)cc1`, for which the IC50 is > 79 µM (inactive).
Consider `CC(C)(C)c1ccc(-c2noc(CCC(=O)NC3CCC3)n2)cc1`, for which the IC50 is 1.18 µM.
Then `CCNC(=O)CCc1nc(-c2ccc(OCC)cc2)no1`, with > 79 µM (inactive); and `CCOc1ccc(-c2nc(CSCC(=O)O)c(C)o2)cc1`, with 0.04 µM; and `CCNC(=O)CCc1nc(-c2ccc(CC)cc2)no1`, with 65.3 µM (inactive).
Consider `CCOc1cccc(-c2nc(CSCC(=O)NC3CC3)c(C)o2)c1`, for which the IC50 is > 79 µM (inactive).
Then `COc1cccc(-c2cc(=O)c3cc(NC(=O)c4ccccc4)ccc3[nH]2)c1`, with > 79 µM (inactive).
Then `CCCCc1ccc(-c2noc(CCC(=O)NCC)n2)cc1`, with 0.77 µM; and `CCCCOc1ccc(-c2nc(CSCC(=O)NC3CC3)c(C)o2)cc1`, with 11.1 µM.
The result for `CCc1ccc(-c2nc(CSCC(=O)NCc3ccco3)c(C)o2)cc1` reads > 79 µM (inactive).
Take `O=C(CCc1nc(-c2ccccc2)no1)NC1CC1`: the IC50 is > 79 µM (inactive).
Then `CCOc1ccc(-c2nc(CSCC(=O)N3CCOCC3)c(C)o2)cc1`, with 64.6 µM (inactive); and `O=C(O)CCc1nc(-c2ccccc2)no1`, with > 79 µM (inactive).
The result for `CCNC(=O)CCc1nc(-c2cccc(C)c2)no1` reads > 79 µM (inactive); that for `CCc1ccc(-c2noc(CCC(=O)NC3CC3)n2)cc1`, 21.1 µM (inactive); that for `CNC(=O)CCc1nc(-c2ccc(C(C)(C)C)cc2)no1`, 66.8 µM (inactive).
The result for `C#CCNC(=O)CSCc1nc(-c2ccc(OCC)cc2)oc1C` reads > 79 µM (inactive); that for `CCCCc1ccc(-c2noc(CCC(=O)NC3CC3)n2)cc1`, 0.55 µM; that for `CCc1ccc(-c2noc(CCC(=O)NC)n2)cc1`, > 79 µM (inactive).
`CCCCc1ccc(-c2noc(CCC(=O)NC)n2)cc1`: the concentration for half-maximal inhibition (IC50) is 1.98 µM.
Then `COC(=O)CCc1nc(-c2ccc(C(C)(C)C)cc2)no1`, with 0.22 µM; and `CCOc1ccccc1-c1nc(CSCC(=O)NC2CC2)c(C)o1`, with > 79 µM (inactive).
